We go through three molecules from ChEMBL document CHEMBL3259516, “Structure-based design and synthesis of bicyclic fused-pyridines as MEK inhibitors” (Bioorg Med Chem Lett, 2014).

The target of data set [1] is T1, Dual specificity mitogen-activated protein kinase kinase 1 (Homo sapiens, UniProt Q02750). The data set is described as follows: Inhibition of MEK1 (unknown origin).
The target of data set [2] is T1, Dual specificity mitogen-activated protein kinase kinase 1. The data set is described as follows: Inhibition of MEK1 in human COLO205 cells. The data set is classed as cell-based, COLO 205.
In a further data set the test system is COLO 205. The data set is described as follows: Antitumor activity against human COLO205 cells xenografted in mouse assessed as tumor growth inhibition at 3 mg/kg, po qd for 14 days relative to control. Format: functional. The following applies: COLO 205, 336 h, read-out: TGI. An outline of the steps:
(§1)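 Human colorectal Colo-205 xenografts in mice; test agent given by oral gavage at 3.0 mg/kg once daily for 14 days. Tumor growth inhibition scored relative to control, and body weight followed in all animals throughout the study.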
For orientation: In xenograft studies the graft and the host belong to different species.

Data set [3] is described as follows: Plasma protein binding in human. The following applies: read-out: PPB (converted). The data set is classed as ADME, cell-free.
The nature of data set [4]: AUC in beagle dog at 1 mg/kg, iv. The data set is classed as ADME, organism-based, Canis lupus familiaris. Also on record: dose 1 mg/kg, route intravenous. The following applies: plasma.
Data set [5] can be described thus: Cmax in beagle dog at 1 mg/kg, po. Format: ADME, organism-based, Canis lupus familiaris. Also noted: dose 1 mg/kg, route oral. As to conditions: in vivo; call rule not given here.
Data set [6] in a line: Half life in beagle dog at 1 mg/kg, po. The data set is classed as ADME, organism-based, Canis lupus familiaris. Also noted: dose 1 mg/kg, route oral. As to conditions: in vivo.
The nature of data set [7]: AUC in rat at 5 mg/kg, po. Also noted: dose 5 mg/kg, route oral. The data set is classed as ADME, organism-based. As to conditions: plasma.
Data set [8] can be described thus: Clearance in human liver microsomes. The data set is classed as ADME. As to conditions: read-out: CLH. (In general: Liver microsomes are a subcellular fraction often used to study metabolism.)
The test system of another data set is Mus musculus. Briefly: Toxicity in mouse xenografted with human COLO205 cells assessed as change in body weight at 3 mg/kg, po qd for 14 days. The data set is classed as organism-based, COLO 205. Also noted: dose 3 mg/kg, route oral. The following applies: in vivo, 336 h. A digest of the protocol: as §1
A short description of data set [9]: Clearance in rat liver microsomes. As to conditions: read-out: CLH. The data set is classed as ADME.
Data set [10] in a line: AUC in beagle dog at 1 mg/kg, po. The data set is classed as ADME, organism-based, Canis lupus familiaris. Also on record: dose 1 mg/kg, route oral. As to conditions: plasma.
Data set [11] can be described thus: Cmax in rat at 5 mg/kg, po. Format: ADME, organism-based. Also on record: dose 5 mg/kg, route oral. As to conditions: in vivo.
Data set [12] can be described thus: Inhibition of CYP450 (unknown origin) up to 50 uM. The following applies: human. Format: ADME.
The nature of data set [13]: Oral bioavailability in beagle dog at 1 mg/kg. Format: ADME, organism-based, Canis lupus familiaris. As to conditions: in vivo.
Data set [14] can be described thus: Half life in beagle dog at 1 mg/kg, iv. Format: ADME, organism-based, Canis lupus familiaris. As to conditions: in vivo. Also on record: dose 1 mg/kg, route intravenous.
Data set [15] is described as follows: Half life in rat at 5 mg/kg, po. The data set is classed as ADME, organism-based. Also on record: dose 5 mg/kg, route oral. As to conditions: in vivo.

T1 sequence (Q02750 whole entry): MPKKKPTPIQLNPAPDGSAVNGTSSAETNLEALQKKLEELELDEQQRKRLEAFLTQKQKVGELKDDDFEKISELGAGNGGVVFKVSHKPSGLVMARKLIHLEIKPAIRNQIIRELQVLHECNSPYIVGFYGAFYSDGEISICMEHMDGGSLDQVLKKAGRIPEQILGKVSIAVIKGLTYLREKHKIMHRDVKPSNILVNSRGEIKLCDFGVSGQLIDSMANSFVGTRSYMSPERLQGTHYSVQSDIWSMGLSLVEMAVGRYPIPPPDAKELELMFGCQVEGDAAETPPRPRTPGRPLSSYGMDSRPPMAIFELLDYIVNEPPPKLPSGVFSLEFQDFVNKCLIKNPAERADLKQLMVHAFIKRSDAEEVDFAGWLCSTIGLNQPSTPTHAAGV

`O=C(NC[C@H](O)CO)c1ncncc1Nc1ccccc1F`: the IC50 – broadly, the point on the concentration scale where inhibition reaches its midpoint – in [1] is more than 1000 nM.
Regarding `Cn1c(=O)c(F)c(Nc2ccc(I)cc2F)c2c(=O)n(C[C@@H](O)CO)cnc21` [TAK-733], the IC50 in data set [2] was 6.92 nM; in data set [1], 1.79 nM.
For `O=c1c2c(Nc3ccc(I)cc3F)cncc2cnn1C[C@H](O)CO`, the inhibition in vivo at 3 mg/kg in the data set with COLO 205 was determined as 59.5%. Besides, the fraction unbound in [3] is 0.033. For the same molecule, the AUC (in general, the area under the concentration-time curve, a measure of exposure) in data set [4] stood at 1190 ng·h/mL; in [7], 4890 ng·h/mL; in data set [10], 510 ng·h/mL. The Cmax (commonly the maximum level reached in the sampled fluid or tissue) in data set [5] amounted to 117 ng/mL; in data set [11], 1080 ng/mL. Further, the half-life – broadly, how long it takes for the measured level to halve – in [6] is 4.88 h; in [14], 3.11 h; in data set [15], 5.56 h. The microsomal CLint in [8] was 1.25 µL/min/mg; in data set [9] it was 2.38 µL/min/mg. Further, the Activity entry in the data set on Mus musculus is on record as “Non-toxic”. In data set [12], the “inhibition (INH)” value is given as “Not Active”. Moreover, the bioavailability (as a rule, dose-corrected exposure relative to a reference, in per cent) in data set [13] was 43%.
